This is an account of results in ChEMBL document CHEMBL4219124, “Alleviating CYP and hERG liabilities by structure optimization of dihydrofuran-fused tricyclic benzo[d]imidazole series - Potent, selective and orally efficacious microsomal prostaglandin E synthase-1 (mPGES-1) inhibitors: Part-2” (Bioorg Med Chem Lett, 2018).

Data set [1] is described as follows: Metabolic stability in human liver microsomes assessed as parent compound remaining at 1 uM after 60 mins in presence of NADPH by LC-MS/MS analysis. It counts as ADME, microsome. To be noted: read-out: Stability. In a few lines:
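Compound incubated 60 min at 37 °C with human, rat or guinea pig liver microsomes; percent parent remaining, triplicates.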
Background: Liver microsomes are a subcellular fraction often used to study metabolism.

In data set [2] the target is T1, Prostacyclin synthase (Homo sapiens) (UniProt Q16647).
T1 sequence (whole entry): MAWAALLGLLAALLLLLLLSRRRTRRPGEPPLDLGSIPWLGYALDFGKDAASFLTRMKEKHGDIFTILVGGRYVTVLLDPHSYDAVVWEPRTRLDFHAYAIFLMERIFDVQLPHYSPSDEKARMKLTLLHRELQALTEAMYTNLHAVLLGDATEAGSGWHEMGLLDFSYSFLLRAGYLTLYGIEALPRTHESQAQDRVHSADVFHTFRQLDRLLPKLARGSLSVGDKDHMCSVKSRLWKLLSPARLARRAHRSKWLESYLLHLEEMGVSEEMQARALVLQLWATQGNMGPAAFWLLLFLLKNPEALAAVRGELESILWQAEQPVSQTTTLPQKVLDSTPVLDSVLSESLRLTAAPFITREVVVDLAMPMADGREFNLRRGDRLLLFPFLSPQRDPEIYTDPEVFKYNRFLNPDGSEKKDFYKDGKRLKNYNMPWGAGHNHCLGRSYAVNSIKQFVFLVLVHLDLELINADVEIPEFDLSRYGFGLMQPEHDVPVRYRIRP
Description: Inhibition of recombinant human PGIS expressed in CHO cells at 10 uM relative to control. It counts as cell-based.

In data set [3] the target is T2, Thromboxane-A synthase (Homo sapiens) (UniProt P24557).
T2 sequence (whole entry): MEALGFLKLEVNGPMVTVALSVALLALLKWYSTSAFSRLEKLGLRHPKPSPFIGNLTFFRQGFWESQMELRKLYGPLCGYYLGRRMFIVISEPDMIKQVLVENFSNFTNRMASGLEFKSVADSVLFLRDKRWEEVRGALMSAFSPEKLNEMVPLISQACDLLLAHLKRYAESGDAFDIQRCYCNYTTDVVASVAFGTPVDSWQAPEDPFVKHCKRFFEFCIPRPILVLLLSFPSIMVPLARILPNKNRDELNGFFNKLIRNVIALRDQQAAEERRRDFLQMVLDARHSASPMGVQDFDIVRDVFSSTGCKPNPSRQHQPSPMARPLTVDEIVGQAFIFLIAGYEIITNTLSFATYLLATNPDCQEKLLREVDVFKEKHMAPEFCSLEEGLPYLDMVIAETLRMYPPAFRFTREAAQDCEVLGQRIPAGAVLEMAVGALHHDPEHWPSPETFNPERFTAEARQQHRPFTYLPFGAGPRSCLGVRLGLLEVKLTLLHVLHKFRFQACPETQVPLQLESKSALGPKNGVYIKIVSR
Description: Inhibition of TXAS (unknown origin) at 10 uM relative to control. In outline: (§1)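 Selectivity panel against other prostanoid-pathway enzymes. % inhibition values are means of at least two experiments, each in duplicate.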

Data set [4] addresses T3, Prostaglandin E synthase (Homo sapiens, UniProt O14684).
T3 sequence (O14684 whole entry): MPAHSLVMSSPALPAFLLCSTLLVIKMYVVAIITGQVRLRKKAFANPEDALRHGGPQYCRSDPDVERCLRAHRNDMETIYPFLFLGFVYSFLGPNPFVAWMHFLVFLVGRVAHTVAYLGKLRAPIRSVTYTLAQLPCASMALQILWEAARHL
Kind of data set: Inhibition of recombinant human mPGES1 expressed in CHO cells assessed as reduction in PGE2 production using PGH2 as substrate incubated for 10 mins followed by substrate addition measured for 1 min. Format: cell-based.

Data set [5] deals with T3, Prostaglandin E synthase. Kind of data set: Inhibition of mPGES1 in human whole blood assessed as reduction in LPS-induced PGE2 production measured after 20 to 24 hrs.
The next data set has as its target CYP2D6 (Homo sapiens, UniProt P10635). Description: Inhibition of CYP2D6 in human liver microsomes at 10 uM after 20 mins in presence of NADPH by LC-MS/MS analysis. It counts as ADME. The note with it: liver microsomes. In a few lines:
(§2)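 Percent inhibition of each CYP isoform by test compound at 10 µM, compared with a no-inhibitor control. Run in triplicate.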

The next data set deals with CYP3A4 (Homo sapiens, UniProt P08684). Description: Inhibition of CYP3A4 in human liver microsomes at 10 uM after 20 mins in presence of NADPH by LC-MS/MS analysis. Format: ADME. In outline: as §2
Sequence of CYP3A4 (P08684 whole entry): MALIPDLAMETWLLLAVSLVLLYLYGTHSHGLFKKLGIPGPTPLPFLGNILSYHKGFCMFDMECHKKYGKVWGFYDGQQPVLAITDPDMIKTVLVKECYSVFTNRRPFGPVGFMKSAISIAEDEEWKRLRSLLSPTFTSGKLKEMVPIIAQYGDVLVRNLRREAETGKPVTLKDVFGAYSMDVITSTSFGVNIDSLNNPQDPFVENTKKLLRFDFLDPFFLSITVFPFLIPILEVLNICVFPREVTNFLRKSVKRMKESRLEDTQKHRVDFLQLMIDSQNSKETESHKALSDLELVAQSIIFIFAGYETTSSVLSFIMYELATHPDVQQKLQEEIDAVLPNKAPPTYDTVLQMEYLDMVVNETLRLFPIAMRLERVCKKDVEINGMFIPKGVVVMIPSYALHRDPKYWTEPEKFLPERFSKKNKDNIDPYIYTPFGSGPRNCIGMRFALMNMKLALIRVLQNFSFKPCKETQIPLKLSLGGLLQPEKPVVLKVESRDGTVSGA
The next data set concerns the target CYP2C9 (Homo sapiens, UniProt P11712). Description: Inhibition of CYP2C9 in human liver microsomes at 10 uM after 20 mins in presence of NADPH by LC-MS/MS analysis. Format: ADME. In outline: as §2
For a further data set, the target named is hERG (KCNH2) (Homo sapiens, UniProt Q12809). Description: Inhibition of human ERG at 10 uM by patch clamp assay relative to control. In a few lines:
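hERG current measured by patch clamp with test compound at 10 µM; result given as % inhibition.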

Data set [6] addresses Prostaglandin E synthase 2 (Homo sapiens) (UniProt Q9H7Z7). Description: Inhibition of mPGES2 in A23187-stimulated human THP1 cells assessed as decrease in PGE2 production at 10 uM using arachidonic acid as substrate relative to control. In outline:
as §1

Data set [7] deals with Hematopoietic prostaglandin D synthase (Homo sapiens) (UniProt O60760). Kind of data set: Inhibition of PGDS (unknown origin) at 10 uM relative to control. In outline:
as §1

The nature of data set [8]: Inhibition of guinea pig mPGES1 expressed in CHO cells assessed as reduction in PGE2 production using PGH2 as substrate incubated for 10 mins followed by substrate addition measured for 1 min. More on the design: species or system Cavia porcellus. In outline:
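Guinea pig mPGES-1 enzyme assay, run the same way as the human enzyme assay. IC50 for inhibition of PGE2 formation, read from curves built on at least two experiments, each in duplicate.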

Data set [9] addresses T4, Prostaglandin E synthase (Mus musculus) (UniProt Q9JM51).
T4 sequence (whole entry): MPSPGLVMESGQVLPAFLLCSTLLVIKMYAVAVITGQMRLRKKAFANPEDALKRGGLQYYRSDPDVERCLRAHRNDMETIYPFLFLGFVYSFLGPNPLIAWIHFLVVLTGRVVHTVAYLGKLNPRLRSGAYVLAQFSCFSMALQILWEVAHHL
Kind of data set: Inhibition of mouse mPGES1 expressed in CHO cells assessed as reduction in PGE2 production at 10 uM using PGH2 as substrate incubated for 10 mins followed by substrate addition measured for 1 min relative to control. In outline:
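Rodent enzyme protocol run as for the human and guinea pig mPGES-1 enzyme assays; single-concentration percent inhibition.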

Sequence of CYP2D6 (P10635 whole entry, canonical isoform): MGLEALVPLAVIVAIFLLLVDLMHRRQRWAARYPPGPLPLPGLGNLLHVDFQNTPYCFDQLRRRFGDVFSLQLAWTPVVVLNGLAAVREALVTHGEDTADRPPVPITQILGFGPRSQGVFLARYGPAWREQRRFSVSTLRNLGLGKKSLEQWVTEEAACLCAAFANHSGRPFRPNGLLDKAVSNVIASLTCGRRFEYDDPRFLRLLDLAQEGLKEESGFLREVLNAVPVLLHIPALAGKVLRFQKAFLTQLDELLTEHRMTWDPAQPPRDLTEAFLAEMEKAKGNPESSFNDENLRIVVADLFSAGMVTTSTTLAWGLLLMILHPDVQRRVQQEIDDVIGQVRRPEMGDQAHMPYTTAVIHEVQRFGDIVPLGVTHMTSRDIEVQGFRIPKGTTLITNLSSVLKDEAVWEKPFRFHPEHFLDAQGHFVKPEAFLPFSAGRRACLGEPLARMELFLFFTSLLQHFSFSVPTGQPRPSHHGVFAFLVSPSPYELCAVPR
Sequence of CYP2C9 (P11712 whole entry): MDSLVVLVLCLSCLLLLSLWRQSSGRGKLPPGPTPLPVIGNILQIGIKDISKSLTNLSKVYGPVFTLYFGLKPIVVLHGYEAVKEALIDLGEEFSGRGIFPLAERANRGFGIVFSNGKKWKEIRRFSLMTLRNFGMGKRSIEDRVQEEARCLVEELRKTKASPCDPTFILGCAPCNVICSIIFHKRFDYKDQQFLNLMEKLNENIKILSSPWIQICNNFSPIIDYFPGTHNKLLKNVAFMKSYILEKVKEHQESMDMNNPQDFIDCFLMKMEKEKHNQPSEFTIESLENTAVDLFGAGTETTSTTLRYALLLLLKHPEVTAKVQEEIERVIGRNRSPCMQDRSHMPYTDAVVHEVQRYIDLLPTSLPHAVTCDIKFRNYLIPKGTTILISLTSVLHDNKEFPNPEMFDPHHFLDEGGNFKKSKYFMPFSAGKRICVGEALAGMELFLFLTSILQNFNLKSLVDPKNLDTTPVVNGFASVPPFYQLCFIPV
Sequence of Prostaglandin E synthase 2 (Homo sapiens) (Q9H7Z7 whole entry): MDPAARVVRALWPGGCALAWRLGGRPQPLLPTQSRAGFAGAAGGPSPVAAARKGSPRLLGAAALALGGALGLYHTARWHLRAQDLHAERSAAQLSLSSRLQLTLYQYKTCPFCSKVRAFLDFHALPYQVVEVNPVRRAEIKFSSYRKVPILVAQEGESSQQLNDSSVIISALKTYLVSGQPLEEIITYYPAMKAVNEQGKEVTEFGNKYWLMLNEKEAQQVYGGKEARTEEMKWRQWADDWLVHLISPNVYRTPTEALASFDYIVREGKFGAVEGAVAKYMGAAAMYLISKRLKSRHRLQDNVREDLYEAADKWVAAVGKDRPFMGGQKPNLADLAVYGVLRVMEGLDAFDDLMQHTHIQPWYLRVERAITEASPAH
Sequence of hERG (KCNH2) (Q12809 whole entry): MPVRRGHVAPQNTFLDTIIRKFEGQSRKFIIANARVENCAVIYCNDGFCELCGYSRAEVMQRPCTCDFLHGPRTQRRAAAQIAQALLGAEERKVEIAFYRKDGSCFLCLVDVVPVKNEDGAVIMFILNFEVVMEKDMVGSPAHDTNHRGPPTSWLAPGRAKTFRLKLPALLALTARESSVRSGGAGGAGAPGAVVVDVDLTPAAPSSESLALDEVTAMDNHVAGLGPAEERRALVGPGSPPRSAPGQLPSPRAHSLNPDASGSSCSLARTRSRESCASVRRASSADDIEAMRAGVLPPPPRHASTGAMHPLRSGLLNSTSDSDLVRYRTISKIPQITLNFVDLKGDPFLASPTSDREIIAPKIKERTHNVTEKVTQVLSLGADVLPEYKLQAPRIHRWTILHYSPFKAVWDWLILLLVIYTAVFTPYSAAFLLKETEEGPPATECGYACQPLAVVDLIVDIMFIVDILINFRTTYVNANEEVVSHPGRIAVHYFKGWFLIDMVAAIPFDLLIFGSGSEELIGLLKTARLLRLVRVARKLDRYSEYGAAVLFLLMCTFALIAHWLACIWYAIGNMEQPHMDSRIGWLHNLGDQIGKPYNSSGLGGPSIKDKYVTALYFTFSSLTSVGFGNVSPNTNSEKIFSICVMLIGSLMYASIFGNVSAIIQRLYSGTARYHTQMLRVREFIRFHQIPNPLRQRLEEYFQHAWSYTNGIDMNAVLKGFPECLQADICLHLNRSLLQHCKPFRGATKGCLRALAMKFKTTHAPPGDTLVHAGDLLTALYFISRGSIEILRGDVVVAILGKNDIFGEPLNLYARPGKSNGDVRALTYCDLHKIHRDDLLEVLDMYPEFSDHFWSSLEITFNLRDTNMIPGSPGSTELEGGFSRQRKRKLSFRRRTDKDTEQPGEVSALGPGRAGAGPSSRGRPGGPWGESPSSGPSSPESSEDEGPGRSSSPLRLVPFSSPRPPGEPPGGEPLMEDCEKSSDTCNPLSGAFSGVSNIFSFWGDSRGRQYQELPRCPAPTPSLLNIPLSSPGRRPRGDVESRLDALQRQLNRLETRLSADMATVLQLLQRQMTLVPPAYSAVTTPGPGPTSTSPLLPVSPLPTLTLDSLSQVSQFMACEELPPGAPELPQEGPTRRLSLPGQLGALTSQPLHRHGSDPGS
Sequence of Hematopoietic prostaglandin D synthase (Homo sapiens) (O60760 whole entry): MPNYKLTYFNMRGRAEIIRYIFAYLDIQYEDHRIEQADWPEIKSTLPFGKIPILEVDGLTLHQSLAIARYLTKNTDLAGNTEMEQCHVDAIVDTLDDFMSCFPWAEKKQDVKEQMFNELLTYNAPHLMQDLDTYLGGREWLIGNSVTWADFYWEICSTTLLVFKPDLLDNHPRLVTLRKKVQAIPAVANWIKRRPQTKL

The term inhibition denotes the drop in the measured response relative to a control, in per cent. For orientation: IC50 means the concentration that gives 50% inhibition. For the molecule `CC1(C)Cc2c(c(C(=O)Nc3ccc(F)c(C(F)(F)F)c3)cc3nc(Nc4c(F)cccc4Cl)[nH]c23)O1`, in [1], the remaining at 1 h, 1 µM was determined as 100%. Also, the inhibition worked out at 2.5% in data set [2]; 25.5% in data set [3]; 11.6% in data set [6]; 0% in data set [7]; 22.1% in data set [9]. Besides, the IC50 at Prostaglandin E synthase [4] turned out to be 5 nM; at Prostaglandin E synthase [5], 208 nM; in data set [8] it was 24 nM. Also, the inhibition at 20 min, 10 µM was 19% at CYP2D6, 46% at CYP3A4 and 48% on CYP2C9. Also, the inhibition at 10 µM on hERG (KCNH2) turned out to be 3.8%.
As to `CC1(C)Cc2c(c(C(=O)Nc3cc(C(F)(F)F)ccc3F)cc3nc(Nc4c(F)cccc4Cl)[nH]c23)O1`, the remaining at 1 h, 1 µM in [1] is 89%. In addition, the inhibition in data set [2] was determined as 5.6%; in [3], 4.6%; in data set [6] it was 13.5%; in data set [7], 5.8%; in [9], 14.4%. The concentration for half-maximal inhibition (IC50) on Prostaglandin E synthase [4] amounted to 3 nM; at Prostaglandin E synthase [5], 256 nM; in data set [8] it was 14 nM. Also, the results for the inhibition at 20 min, 10 µM at CYP2D6, at CYP3A4 and at CYP2C9 were 12%, 2% and 35%, respectively. On hERG (KCNH2), the inhibition at 10 µM was 5.8%.
`Cc1cccc(Cl)c1Nc1nc2cc(C(=O)Nc3cc(C(F)(F)F)ccc3F)c3c(c2[nH]1)CC(C)(C)O3`: the remaining at 1 h, 1 µM in [1] amounted to 100%. Moreover, the inhibition in [2] was determined as 7.5%; in data set [3] it was 0.87%; in [6] it was 23.5%; in [7] it was 19.5%; in data set [9], 8.2%. Further, the IC50 on Prostaglandin E synthase [4] is 3.3 nM; on Prostaglandin E synthase [5], 222 nM; in [8], 19 nM. The inhibition at 20 min, 10 µM on CYP2D6 is -2%; on CYP3A4, -4%; at CYP2C9, 15%. Moreover, the inhibition at 10 µM at hERG (KCNH2) turned out to be 12.3%.
With `Cn1c(Nc2c(F)cccc2Cl)nc2cc(C(=O)Nc3cccc(C(F)(F)F)c3)c3c(c21)CC(C)(C)O3`, the remaining at 1 h, 1 µM in data set [1] was determined as 98%. For the same molecule, the inhibition is 3.9% in [2]; 22.1% in data set [3]; 7.9% in [6]; 16.5% in [7]; 5.2% in data set [9]. The values for the IC50 (on Prostaglandin E synthase [4]; on Prostaglandin E synthase [5]; in data set [8]) were 5.7 nM, 405 nM and 4.3 nM, respectively. The inhibition at 20 min, 10 µM on CYP2D6 is 29%; at CYP3A4 it was 8%; on CYP2C9 it was 19%. Besides, the inhibition at 10 µM against hERG (KCNH2) turned out to be 26.5%.
As to `CC1(C)Cc2c(c(C(=O)Nc3ccc(C(F)(F)F)cn3)cc3nc(Nc4c(Cl)cccc4Cl)[nH]c23)O1`, the remaining at 1 h, 1 µM in data set [1] was 91%. The inhibition in [2] worked out at 4.3%; in [3], 1.3%; in data set [6] it was 7.8%; in [7], 15.1%; in data set [9], 10.9%. The results for the half-inhibitory concentration (IC50) (on Prostaglandin E synthase [4]; at Prostaglandin E synthase [5]; in data set [8]) were 8.4 nM, 261 nM and 12 nM, respectively. The inhibition at 20 min, 10 µM was 9% on CYP2D6, 40% on CYP3A4 and 56% at CYP2C9. Further, the inhibition at 10 µM against hERG (KCNH2) was determined as 5.4%.
Consider `Cc1cccc(Cl)c1Nc1nc2cc(C(=O)Nc3cc(C(F)F)ccc3F)c3c(c2[nH]1)CC(C)(C)O3`, for which the remaining at 1 h, 1 µM in data set [1] stood at 83%. Further, the inhibition in data set [2] is 20.1%; in data set [3] it was 17.2%; in data set [6] it was 3.8%; in data set [7], 27.6%; in data set [9], 2.5%. For the same molecule, the concentration for half-maximal inhibition (IC50) on Prostaglandin E synthase [4] was 10 nM; at Prostaglandin E synthase [5], 162 nM; in data set [8], 46 nM. The inhibition at 20 min, 10 µM on CYP2D6 stood at 14%; at CYP3A4, 16%; at CYP2C9, 28%. Also, the inhibition at 10 µM on hERG (KCNH2) was found to be 11.8%.
